Assay results reported in ChEMBL document CHEMBL1157951, “Weakly antimalarial flavonol arabinofuranosides from Calycolpus warszewiczianus” (J Nat Prod, 2006).
pIC50: −log10 of the molar value. Activity calls are given as the source filed them. The rule behind the calls is not given here.

Legend:
Leishmania mexicana = assay: Antileishmanial activity against Leishmania mexicana WHO-MOHM/B2/82/BELZ promastigote at 40 ug/mL by XTT assay; assay type: functional, organism-based
Outline: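 Promastigotes of L. mexicana (WHO-MOHM/B2/82/BELZ), cultured by established protocols, in a colorimetric growth assay; read-out is reduction of the tetrazolium salt XTT to a water-soluble formazan. Compounds tested at 40 µg/mL.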

Trypanosoma cruzi = assay: Antitrypanosomal activity against Trypanosoma cruzi Tulahuen at 50 ug/mL by beta-galactosidase assay; assay type: functional, organism-based
Outline: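 A transgenic T. cruzi expressing β-galactosidase (Tulahuen strain, clone C4) was used. Growth of the intracellular stage was read from cleavage of the colorimetric substrate chlorophenol red-β-D-galactoside. Compounds tested at 50 µg/mL.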

Plasmodium falciparum = assay: Antiplasmodial activity against chloroquine-resistant Plasmodium falciparum W2; assay type: functional, organism-based
Vero = assay: Cytotoxicity against african green monkey Vero cells after 4 hrs by MTT assay; assay type: cell-based; conditions: Chlorocebus sabaeus

Structure (SMILES): CC(=O)O[C@@H]1[C@@H](O)[C@H](Oc2c(-c3cc(O)c(O)c(O)c3)oc3cc(O)cc(O)c3c2=O)O[C@H]1CO
- Activity (Leishmania mexicana): inactive
- Activity (Trypanosoma cruzi): inactive

Structure (SMILES): O=c1c(O[C@@H]2O[C@@H](CO)[C@H](O)[C@H]2O)c(-c2cc(O)c(O)c(O)c2)oc2cc(O)cc(O)c12
- Activity (Leishmania mexicana): inactive
- pIC50 (Plasmodium falciparum): 4.56
- Activity (Trypanosoma cruzi): inactive

Structure (SMILES): CC(=O)OC[C@@H]1O[C@@H](Oc2c(-c3cc(O)c(O)c(O)c3)oc3cc(O)cc(O)c3c2=O)[C@H](O)[C@H]1OC(C)=O
- Activity (Leishmania mexicana): inactive
- Activity (Trypanosoma cruzi): inactive
- pIC50 (Vero): 3.34

Structure (SMILES): O=C(Oc1cc(O)cc2oc(-c3ccc(O)c(O)c3)c(O[C@@H]3O[C@@H](CO)[C@H](O)[C@H]3O)c(=O)c12)c1cc(O)c(O)c(O)c1
- Activity (Leishmania mexicana): inactive
- pIC50 (Plasmodium falciparum): 4.84
- Activity (Trypanosoma cruzi): inactive
- pIC50 (Vero): 4.06

Structure (SMILES): Oc1cc(O)c2c(c1)O[C@H](c1ccc(O)c(O)c1)[C@H](O)C2 [(-)-EPICATECHIN]
- pIC50 (Plasmodium falciparum): < 4.30
- pIC50 (Vero): 3.73
